High-throughput results from PubChem BioAssay.
PLAP act = PLAP enzyme activators, biochemical, luminescence, HTS; purified PLAP enzyme, luminescent substrate read-out; stronger effect = higher value; activation fold at 20 µM; 96,000 tested, 1.2% active; AID 696, 2007; in the data active = activation fold above about 2
PostGolgi yeast = phenotypic screen on post-Golgi transport, primary screen. post-Golgi transport phenotypic cell assay. inhibition, % at 10 µM. 98,000 tested, 0.9% active;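 also: yeast cells grown in 1536-well plates; yeast grown about 18 h at 30C before absorbance read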
E coli WT exp = growth inhibitors of wild-type E. coli, primary screen, strain BW25113, expanded library, OD600; growth inhibition, % at 100 µM; 98,000 tested, 0.15% active; AID 710, 2007; OD600 absorbance;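 active = growth inhibition above about 50% at one test dose, limit read from the data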;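 also: growth measured after 20 h incubation at 37 °C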
PostGolgi ctrl = growth inhibition of yeast control strain, primary screen, counter-screen for post-Golgi transport modulator project; efflux-deficient yeast background strain, growth absorbance A615, 16 h; inhibition, % at 10 µM; 98,000 tested, 5% active; AID 738, 2007
tolC growth inh = growth inhibitors of E. coli tolC mutant, primary screen, strain BW25113 ΔtolC::kan, 384-well. growth inhibition, % at 10 µM (by protocol). OD615. 65,000 tested, 2.2% active;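 active = growth inhibition at or above a cutoff equal to the mean over every tested compound plus 3 SD, cut at about 60% in these data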;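 also: growth measured after 20 h incubation at 37 °C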
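Doses: one dose of 10 µM final / Material: E. coli BW25113 ΔtolC::kan, tolC deletion mutant strain / Buffer or medium: LB with kanamycin 50 µg/mL / Evaluation: percent growth inhibition / Detection: optical density read at 615 nm / Incubation: 37 °C, 20 h exposure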
HePTP inhibitor = inhibitors of human HePTP phosphatase, primary screen, biochemical, absorbance, leukemia target; inhibition, % at 20 µM; AID 521, 2006; 110,000 tested, 0.64% active; Tyrosine-protein phosphatase non-receptor type 7 (Homo sapiens), P35236; recombinant HePTP phosphatase activity, OD absorbance; in the data active = inhibition above about 50%;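 also: plate controls were vehicle for no effect and reference inhibitor for full effect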
Target sequence (P35236 whole entry, looked up): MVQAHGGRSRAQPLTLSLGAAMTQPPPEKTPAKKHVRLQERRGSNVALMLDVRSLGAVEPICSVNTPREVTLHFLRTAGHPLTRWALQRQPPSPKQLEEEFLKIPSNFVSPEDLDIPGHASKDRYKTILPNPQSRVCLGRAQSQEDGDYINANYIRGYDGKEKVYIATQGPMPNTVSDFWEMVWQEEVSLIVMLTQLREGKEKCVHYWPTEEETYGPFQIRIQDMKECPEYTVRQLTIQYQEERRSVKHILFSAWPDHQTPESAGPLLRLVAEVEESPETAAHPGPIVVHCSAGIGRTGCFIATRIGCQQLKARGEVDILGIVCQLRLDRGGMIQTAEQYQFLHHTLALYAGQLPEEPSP
Numbers without * were called inactive; / = no result shown; ! = not active in a repeat. Compounds with a hit are over-represented: about 5.4% of the library has one in this group of screens. Rule as the data show it, unless noted: active = inhibition above about 30%; inactive = the rest.

SMILES	PLAP act	PostGolgi yeast	E coli WT exp	PostGolgi ctrl	tolC growth inh	HePTP inhibitor
CCCCc1ccc(C2C(C#N)=C(N)SC(N)=C2C#N)s1	1.2	4	15	4	93*	-9
CC(C)(C)n1nc(-c2ccc(F)cc2)c2c(N)ncnc21	1	-16	-3	57*	/	/
O=C1CC(c2ccccc2)CC2=C1C(c1ccc(F)c(Br)c1)Nc1ccccc1N2 (stereo unspecified)	/	/	/	/	/	10
CCOc1ccccc1C(=O)Nc1cc(OC)ccc1OC	0.9	1	-7	47*	14	5
C=CCN1C(=O)/C(=C\c2ccc(-c3ccc([N+](=O)[O-])cc3)o2)C(=O)NC1=S	/	/	/	/	/	102*
CC1CCCCN1S(=O)(=O)c1ccc(NC(=O)c2cccs2)cc1 (stereo unspecified)	0.4	-12	-3	33*	53	3
Cn1c(SCC(=O)NCc2ccccc2)nnc1-c1ccc(NC(=O)CCc2ccccc2)cc1	1	2	-2	21	/	/
Cc1cc(N2CCOCC2)n2ncc(-c3ccccc3)c2n1	1.5	0	-3	26	/	/
CCOc1ccc(NC(=S)Nc2cc(-c3ccccc3)[nH]n2)cc1	1.1	8	0	5	/	/
O=C(COC(=O)CSCC(=O)N1CCCCC1)Nc1ccc(Cl)cc1	0.9	-3	12	36*	-8	6
CCOC(=O)c1sc2c(c1C)C(c1cccs1)C1=C(CCCC1=O)N2 (stereo unspecified)	1	7	-7	18	80*	0
O=C(Nc1nnc(-c2ccc(Cl)cc2)o1)c1nc2ccccc2s1	1.7	2	3	-3	/	/
Cc1cc(-c2ccccc2)c2nncn2n1	1.1	-2	6	10	-9	78*!
CC(=O)CC(=O)Nc1cc(Cl)ccc1C	/	/	/	/	/	10
O=C(c1cc(-c2ccco2)nn1-c1cccc(Cl)c1)N1CCCCC1	1.3	-2	-12	9	12	11
Cc1nnc(Nc2ccccn2)c2ccccc12	/	-2	6	65*	-13	7
O=C(OCC(=O)N1CCN(C(=O)c2ccco2)CC1)c1ccccc1C(=O)c1ccccc1	1.3	4	-3	3	0	-11
Cc1nc2nc[nH]n2c(=O)c1CC(=O)O	1	-2	-7	25	/	/
CC(C)NC(=O)c1cc2nc(-c3ccco3)cc(C(F)(F)F)n2n1	0.9	8	-1	8	/	/
COc1cc(OC)c2c(C)c(Cl)c(=O)oc2c1	1	-2	0	10	-5	5
O=C(NC(NNc1ccc([N+](=O)[O-])cc1)(C(F)(F)F)C(F)(F)F)c1ccc(Cl)cc1	0.9	21	-8	58*	/	/
c1cncc(-c2nc(NCC3COc4ccccc4O3)c3ccccc3n2)c1 (stereo unspecified)	0.8	1	-4	47*	/	/
O=C(Nc1ccc(Br)c(Cl)c1)c1ccco1	0.9	27	5	12	100*	-4
COc1ccc(S(=O)(=O)N2CCN(c3ccc4nnc(-c5ccc(F)cc5)n4n3)CC2)cc1	1.5	-2	1	20	22	-13
COc1ccccc1N1CCN(C(=O)Nc2cccc(Cl)c2)CC1	0.8	12	2	11	/	/
SMILES	PLAP act	PostGolgi yeast	E coli WT exp	PostGolgi ctrl	tolC growth inh	HePTP inhibitor
CC1CCN(C(=O)Cn2c(=O)n(CCc3ccccc3)c(=O)c3ccccc32)CC1	0.8	21	-3	43*	0	4
COC(=O)c1c(C)nc(C)c2c(=O)oc3ccccc3c12	0.9	-4	-1	42*	8	13
c1ccc(Nc2nc(N3CCCCC3)nc(N3CCNCC3)n2)cc1	1.5	1	32	15	-3	8
Cc1cc(F)ccc1S(=O)(=O)Nc1ccccc1C(=O)Nc1ccccc1N1CCOCC1	1.2	-18	-18	19	/	/
CC(=O)c1cccc(N(C(=O)c2ccccn2)C(C(=O)NC2CCCCC2)c2cccs2)c1 (stereo unspecified)	1.4	-7	-1	16	/	/
CCN(CC)S(=O)(=O)c1ccc(NS(=O)(=O)c2ccc(NC(C)=O)cc2)cc1	/	/	/	/	/	-11
CN(C)c1nc(OCCOC(=O)Nc2ccc(Cl)cc2Cl)nc(N(C)C)n1	1.3	4	-1	34*	-1	6
COc1ccc(-n2c(Cc3cccn3C)nnc2SCC(=O)Nc2ccccc2C)cc1	1.7	1	-1	15	16	6
O=C(c1ccco1)c1coc2ccc(Cl)cc2c1=O	/	/	/	/	/	-11
CCC(=O)c1ccc(OCC(O)CN(CCc2ccccc2)Cc2ccccc2)cc1 (stereo unspecified)	1.3	6	-11	52*	/	/
CCCCOc1ccc(S(=O)(=O)n2c(C)nc3ccccc32)cc1	1.1	2	5	-10	94*	11
C/C(=N/N=C(\C)C1C(=O)c2ccccc2C1=O)c1cccs1	/	/	/	/	/	4
CCO/C(C)=C1\C(=O)N(CC)c2ccccc21	1.4	13	-4	19	13	7
Nc1nc(Nc2ccc(Cl)cc2)nc2ccccc12	0.7	1	93*	11	/	/
COc1ccc(C(=O)CSc2ncn[nH]2)cc1	/	/	/	/	/	0
COc1ccc(O)c(C(=O)CC(=O)c2ccccc2)c1	1	12	33	33*	29	-1
CN=c1sc(C(=O)Nc2cccc(Cl)c2)cc(=O)n1C	/	3	-5	1	-2	5
Cc1cc(Oc2ccccc2)nc(SCC(=O)Nc2ccccc2)n1	0.9	-10	8	7	/	/
Cc1nn(-c2ccccc2)c2[nH]c(=O)c(CNCc3ccc4c(c3)OCO4)cc12	1.6	13	2	-12	93*	-4
COc1cc(C(=O)Nc2sc3c(c2C#N)CCN(C(C)=O)C3)cc(OC)c1OC	1.2	2	-3	31*	/	/
O=C(Nc1ccc(Cl)cc1)N1CCCC1	0.8	-8	15	-1	-14	5
CCC(C)NCCOCCOc1ccc(C)cc1Br (stereo unspecified)	1	-4	9	37*	/	/
CCN(CC)c1ccc(NC(=O)c2cc3ccccc3o2)c(C)c1	1.1	-5	-8	0	-1	9
O=C1c2ccccc2C(=O)N1CCCOc1ccccc1	0.8	-6	6	11	-5	2
Cc1nn(-c2ccccc2)c(C)c1C(=O)OCC(=O)N1CCN(S(=O)(=O)c2ccccc2)CC1	1.7	30	-9	96*	1	1
